Rows were chosen to be rich in hits. Some 2.4% of all compounds tested hit in one or more screens of this group.
NadD inh = NadD (S. aureus) enzyme inhibition | purified NadD enzyme, colorimetric absorbance read-out | inhibition, % at 20 µM | hit rate 0.78% among 360,000 | AID 602399; in the data active = inhibition above about 26%
SUMO1 PPI mod = alters human SUMO1 binding to SIM partners | SUMO1 binding to a labelled peptide, TR-FRET, 1 h | P63165 | AID 602429 | inhibition, % at 20 µM | hit rate 0.33% among 360,000; in the data active = inhibition above about 37%
Target sequence (P63165 whole entry, looked up): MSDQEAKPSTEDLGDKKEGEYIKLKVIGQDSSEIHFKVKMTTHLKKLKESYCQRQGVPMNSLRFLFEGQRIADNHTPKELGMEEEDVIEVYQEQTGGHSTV
LMPTP inh = blocks human LMPTP phosphatase; recombinant LMPTP-A, OMFP fluorogenic substrate, fluorescence intensity; P24666; inhibition, % at 20 µM; hit rate 0.22% among 360,000;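 active = compounds that cut the enzyme signal by at least half of the control window in the single-dose screen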;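 note: plate controls were DMSO wells with enzyme plus substrate for no effect and substrate without enzyme for full effect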
Target sequence (P24666 whole entry, looked up): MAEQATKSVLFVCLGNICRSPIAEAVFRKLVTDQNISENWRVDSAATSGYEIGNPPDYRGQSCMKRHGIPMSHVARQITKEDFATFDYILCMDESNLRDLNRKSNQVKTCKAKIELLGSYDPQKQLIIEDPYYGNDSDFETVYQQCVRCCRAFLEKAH
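Test system: LMPTP-A phosphatase enzyme. Amount: LMPTP-A at 0.625 nM final in the reaction. Reagent: OMFP substrate, 400 µM final. Times: 50 min at room temperature. Signal: endpoint fluorescence intensity from OMFP dephosphorylation. Read-out basis: % inhibition. Benchmarks: no-enzyme and uninhibited controls.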
DNMT1 block = inhibitors of human DNMT1; P26358; DNMT1 molecular beacon, Hinp1I cleavage, fluorescence; inhibition (reported as % activation of signal), % at 10 µM; hit rate 0.83% among 360,000; in the data active = inhibition above about 50%
STEP block = inhibitors of human striatal-enriched phosphatase STEP | P54829 | recombinant STEP, OMFP fluorogenic substrate, fluorescence | inhibition, % at 20 µM | hit rate 0.25% among 360,000;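 active = inhibition at 20 µM, scaled per plate between control wells, above about 37%, limit read from the data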;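 note: 0% = DMSO with enzyme and substrate and 100% = substrate only without enzyme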
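Assay system: isolated STEP enzyme / Timing: 20 min at room temperature, dark / Doses: 20 µM, 1% DMSO / Technique: fluorescence intensity, excitation 480 nm, emission 540 nm / Reagent: fluorogenic phosphatase substrate OMFP at 25 µM final / Measure: percent inhibition scaled to no-enzyme and uninhibited-enzyme controls, plate-pattern corrected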
Scp1 inh = inhibitors of human Scp-1 phosphatase; Q9GZU7; Recombinant Scp1, phosphopeptide, malachite green phosphate absorbance; inhibition, % at 20 µM; hit rate 0.88% among 340,000;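 active = inhibition above about 50% at 20 µM, limit read from the data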;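 note: plate controls were DMSO wells with enzyme for no effect and wells lacking enzyme for full effect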
Target sequence (Q9GZU7 76-261 limits assumed): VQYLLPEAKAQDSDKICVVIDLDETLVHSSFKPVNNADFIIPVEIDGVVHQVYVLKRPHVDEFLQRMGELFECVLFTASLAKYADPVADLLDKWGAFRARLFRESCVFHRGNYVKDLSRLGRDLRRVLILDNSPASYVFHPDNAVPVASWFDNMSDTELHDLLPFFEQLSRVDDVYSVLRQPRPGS
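Test system: SCP-1 catalytic domain; Buffer or medium: Acidic Tris acetate buffer with magnesium and detergent; Also added: Phosphorylated 17-residue peptide substrate; Compound: single 20 µM dose, 1% DMSO; Schedule: enzyme reaction 45 min at room temperature, colour 5 min, stabilisation 30 min; Signal: Phosphate-binding colour reagent, absorbance read at 630 nm.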
DNMT1 confirm = DNMT1 inhibition confirmation, single concentration; inhibition, % at 10 µM; AID 602385; shares compounds with DNMT1 block; DNMT1 molecular beacon HinP1I cleavage, fluorescence; hit rate 8% among 2,300;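 active = average inhibition of at least 30% in the single-concentration confirmation test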
Beacon interf = beacon fluorescence artifact counter-screen | DNMT1 molecular beacon spectral interference counterscreen, fluorescence 485/520 | activation (fluorescence interference), % at 10 µM | shares compounds with DNMT1 block | hit rate 1% among 2,300;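 active = activation of at least 30% at 10 µM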;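 note: DNMT1 catalytic domain with a HinP1I cleavage step and a FAM/dabcyl DNA beacon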
STEP inh conf = confirmation of human STEP phosphatase inhibitors; shares compounds with STEP block; recombinant STEP, OMFP fluorogenic substrate, fluorescence; inhibition, % at 20 µM; hit rate 32% among 520; AID 623866; call rule not given here;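 note: 0% = enzyme with substrate plus DMSO and 100% = substrate without enzyme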
NadD inh conf = confirmation of Staphylococcus aureus NadD inhibitors; shares compounds with NadD inh; purified S. aureus NadD, colorimetric enzyme assay; inhibition, % at 20 µM; hit rate 13% among 2,000; in the data active = inhibition mostly above about 42%, no sharp cut-off; inactive = mostly below about 42%
* = called active by the depositor; · = no result given.

SMILES	NadD inh	SUMO1 PPI mod	LMPTP inh	DNMT1 block	STEP block	Scp1 inh	DNMT1 confirm	Beacon interf	NadD inh conf	others
CC(C)NC(=O)CN(CCc1ccccc1)S(C)(=O)=O	-3.8	1.6	0.1	0.1	-1.2	-2.5	·	·	·
NS(=O)(=O)c1ccc(CNC(=O)Cc2c(F)cccc2Cl)cc1	-1.7	3.2	0.9	-0.4	-1.3	-7.3	·	·	·
O=C(N/N=C/c1ccccn1)c1ccc(Br)cc1	1.7	-5.8	-0.5	1.0	72.5*	-11.8	·	·	·	STEP inh conf=3.5
O=C1/C(=C/c2ccccn2)SC(=S)N1c1ccc(O)cc1	-0.3	-18.1	-0.8	-2.0	-1.3	-19.9	·	·	·
COc1ccccc1/C=C/C=N/NC(=O)c1cc(-c2ccco2)[nH]n1	42.9*	21.5	67.4*	61.4*	-1.4	-0.7	13.5	1.7	54.0*
Clc1ccccc1-c1ccc(/C=N/Nc2nncc(-c3ccccc3)n2)o1	32.3*	-0.4	3.7	69.0*	7.9	-2.2	-1.2	-5.2	10.3
CC(C)C[C@H]1CNC(=S)N1CC1CCCN1C[C@H](Cc1ccc(O)cc1)N1C[C@H](Cc2ccccc2)N(CC2CCCCC2)C1=S (stereo partly specified)	27.9	-1.4	3.4	-6.2	2.0	21.3	·	·	·
O=C(NC1CC1)c1nc2c(nnn2Cc2ccccc2Cl)c(=O)[nH]1	1.9	3.5	-2.2	2.0	1.0	-6.3	·	·	·
C(=C\c1ccco1)/c1ccc2ccccc2n1	43.8*	9.5	57.0*	79.9*	4.8	-6.9	7.0	3.2	10.8
Cc1ccc2cc(NC(=O)c3ccccc3)ccc2n1	-3.5	1.1	0.6	1.5	-1.4	-6.5	·	·	·
C/C(=N\NC(=O)CN(c1ccccc1Br)S(C)(=O)=O)c1ccc2c(c1)OCCO2	-1.4	5.8	-0.5	-1.4	0.2	-5.5	·	·	·
Cc1ccc(NC(=O)c2ccc3nc[nH]c3c2)c(O)c1	1.5	0.1	-0.7	-2.6	2.4	-14.4	·	·	·
CC(C)(C)C(=O)Nc1ccc(C(=O)Nc2cccc(Oc3ccc(C(=O)O)c(C(=O)O)c3)c2)cc1	2.6	13.0	-0.9	7.7	60.3*	17.5	·	·	·	STEP inh conf=81.7*
O=C(NN=Cc1ccccc1O)c1cccc([N+](=O)[O-])c1	0.2	38.3	81.8*	36.2	59.3*	96.7*	·	·	·	STEP inh conf=100.3*
Cc1ncc(CN2CCCC(C(=O)Nc3ccc(-c4ccco4)cc3)C2)cn1 (stereo unspecified)	-0.3	29.3	1.6	-15.3	-2.4	-11.3	·	·	·
Cc1c(Cl)cnn1CC(=O)NC1C(=O)N2C(C(=O)O)=C(CSc3nnnn3C)CSC12 (stereo unspecified)	-0.7	6.0	-0.1	12.1	8.1	46.8	·	·	·
Cc1ccc2oc(=O)c3cc(C(=O)NCCCN4CCCCCC4)sc3c2c1	37.0*	13.3	27.8	66.8*	7.3	2.9	5.7	-1.9	-8.0
COC(=O)Cn1c(=NC(=O)c2sc3ccccc3c2Cl)sc2cc(S(N)(=O)=O)ccc21	36.9*	-4.9	32.7	65.7*	3.8	1.1	2.8	-10.2	7.3
CS(=O)(=O)N(Cc1ccc(C(=O)NCCSc2ccccn2)cc1)c1ccccc1	0.3	2.9	0.1	2.8	43.6*	-2.5	·	·	·	STEP inh conf=-3.8
N#C/C(=C\c1ccc(-c2ccc([N+](=O)[O-])cc2)o1)C(=O)Nc1nc(-c2cccs2)cs1	40.1*	-23.7	6.1	94.6*	2.5	4.5	2.7	-3.6	3.9

Screens: PubChem, Sanford-Burnham Center for Chemical Genomics
